Data set [1] deals with bleomycin-induced dermal fibrosis. Particulars: mice, 14 days of IP dosing, 100 mg/kg bid; cited from earlier work.
Data set [2] is described as follows: Stability to incubation with mouse liver microsomes. Type of data set: in vitro ADME. To be noted: relative to 1.
The test system of data set [3] is ACTA2 expression. The data set can be described thus: ACTA2 mRNA expression. To be noted: Homo sapiens, Fibroblast, 24 h, read-out: ACTA2 (%ctrl), inhibition of ACTA2 expression (percent control), TGF-β-stimulated human dermal fibroblasts, 10 μM, 24 hrs, mean of n=3. The class given is cell-based.
The test system of data set [4] is conjunctival fibrosis (scar tissue formation). Particulars: preclinical model of conjunctival fibrosis; ref 18 (Yu-Wai-Man et al); cited from earlier work.
Data set [5] deals with Rho/MRTF/SRF pathway (SRE.L promoter luciferase reporter). The data set can be described thus: Inhibition of Gα12-stimulated SRE.Luciferase activity in HEK293T cells. The class given is cell-based. In outline: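 HEK293T cells were transfected with a luciferase reporter driven by the MRTF-selective SRE.L promoter. Reporter activity was Gα12-stimulated, and inhibition of luciferase signal by test compound was measured. Values are means of n ≥ 3.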

Data set [6] relates to bleomycin-induced dermal fibrosis. Description: Bleomycin-induced dermal fibrosis in mice. The class given is in vivo. Particulars: PO 50 mg/kg qd, 14 days, vs bleomycin treatment alone. The gist of the method:
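Three groups of mice (n=8) were treated daily for 14 days. Controls received intracutaneous PBS. The bleomycin group received intracutaneous bleomycin with concurrent oral gavage of vehicle. The treated group received intracutaneous bleomycin with concurrent oral gavage of test compound at 50 mg/kg. Read-outs were dermal thickness and hydroxyproline content, each compared with bleomycin alone.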

Each structure is given as a SMILES string.

In the case of `O=C(Nc1ccc(Cl)cc1)C1CCCN(C(=O)c2cccc(-c3ccco3)c2)C1` (centres unmarked) [Cmpd 1], in data set [1], the “Effect on development of bleomycin-induced dermal fibrosis” value is recorded as “can attenuate the development of bleomycin-induced dermal fibrosis”.
With `O=C(Nc1ccc(Cl)cc1)C1CN(C(=O)c2cccc(-c3ccco3)c2)CC(F)(F)C1` (centres unmarked) [Cmpd 8a], in data set [2], the “Lengthening of half-time in MLM (factor)” value is given as “three”. In data set [3], the mrna remaining at 10 µM is 9%. Besides, in data set [4], the “Effect on scar tissue formation” value is recorded as “prevent scar tissue formation”.
Turning to `CN(C(=O)C1CCCN(C(=O)c2cccc(-c3ccco3)c2)C1)c1ccc(Cl)cc1` (centres unmarked) [Cmpd 26], the “Reduction of SRE.L activity” value in data set [5] (relative to 1) turned out to be 10 fold.
On to `C=C1CC(C(=O)Nc2ccc(Cl)cc2)CN(C(=O)c2cccc(-c3ccco3)c2)C1` (centres unmarked) [Cmpd 23], for which the “Improvement of SRE.L potency” value in data set [5] (relative to 5-carbonyl/parent series) is recorded as about 10 fold.
Consider `O=C(Nc1ccc(Cl)cc1)C1CN(C(=O)c2cccc(-c3ccncc3)c2)CC(F)(F)C1` (centres unmarked) [Cmpd 8f], for which, in data set [6], the “Reduction of bleomycin-induced increase in dermal thickness” value was −55% and the “Reduction of bleomycin-induced increase in hydroxyproline content” value was −62%.

These data come from publication PMC5395305 (Bioorganic & medicinal chemistry letters, 2017).
